This passage reports Ki and Ratio Ki results from ChEMBL document CHEMBL3407439, “A facile and novel synthesis of N(2)-, C(6)-substituted pyrazolo[3,4-d]pyrimidine-4 carboxylate derivatives as adenosine receptor antagonists” (Eur J Med Chem, 2015).

The term Ki denotes the equilibrium dissociation constant of an inhibitor or competing ligand from its target.

The target of one assay is Adenosine receptor A2a (Homo sapiens, UniProt P29274). Description: Displacement of [3H]NECA from human adenosine A2A receptor expressed in CHO cells by Top Count analysis. The class given is cell-based. Background: Loss of bound radioactivity is the signal in a displacement assay; it reports binding, not function.
Chain of Adenosine receptor A2a (P29274 whole entry): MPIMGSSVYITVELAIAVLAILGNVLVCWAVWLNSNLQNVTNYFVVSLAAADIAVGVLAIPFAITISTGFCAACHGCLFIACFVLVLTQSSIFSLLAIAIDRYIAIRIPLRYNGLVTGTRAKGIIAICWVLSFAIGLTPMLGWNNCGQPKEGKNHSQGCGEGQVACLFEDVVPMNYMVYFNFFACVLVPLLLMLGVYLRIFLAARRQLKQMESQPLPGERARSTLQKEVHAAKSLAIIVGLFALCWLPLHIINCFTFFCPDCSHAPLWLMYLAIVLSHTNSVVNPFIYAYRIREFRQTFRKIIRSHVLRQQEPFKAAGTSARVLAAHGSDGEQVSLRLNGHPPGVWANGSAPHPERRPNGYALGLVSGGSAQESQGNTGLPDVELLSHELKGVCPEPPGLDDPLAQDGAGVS
The target in another assay is T1, Adenosine receptor A3 (Homo sapiens, UniProt P0DMS8).
T1 sequence (P0DMS8 whole entry): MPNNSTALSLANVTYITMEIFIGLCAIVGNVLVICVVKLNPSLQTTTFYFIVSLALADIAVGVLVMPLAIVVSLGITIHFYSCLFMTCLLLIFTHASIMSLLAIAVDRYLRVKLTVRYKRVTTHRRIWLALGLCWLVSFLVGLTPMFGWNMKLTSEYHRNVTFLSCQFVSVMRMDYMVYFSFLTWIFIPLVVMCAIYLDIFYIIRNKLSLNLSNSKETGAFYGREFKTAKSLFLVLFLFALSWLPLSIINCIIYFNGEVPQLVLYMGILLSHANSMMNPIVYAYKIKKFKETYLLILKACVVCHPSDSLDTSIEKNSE
Description: Displacement of [3H]HEMADO from human adenosine A3 receptor expressed in CHO cells by Top Count analysis. The format is cell-based. In outline: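 Competition against [3H]HEMADO binding at hA3 receptor in CHO cells, 3 h at room temperature; nonspecific binding defined with 100 µM R-PIA.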

A further assay is filed under the species Homo sapiens. Description: Selectivity ratio of Ki for human adenosine A2A receptor to Ki for human adenosine A3 receptor.
A further assay addresses T2, Adenosine receptor A2b (Homo sapiens, UniProt P29275).
T2 sequence (P29275 whole entry): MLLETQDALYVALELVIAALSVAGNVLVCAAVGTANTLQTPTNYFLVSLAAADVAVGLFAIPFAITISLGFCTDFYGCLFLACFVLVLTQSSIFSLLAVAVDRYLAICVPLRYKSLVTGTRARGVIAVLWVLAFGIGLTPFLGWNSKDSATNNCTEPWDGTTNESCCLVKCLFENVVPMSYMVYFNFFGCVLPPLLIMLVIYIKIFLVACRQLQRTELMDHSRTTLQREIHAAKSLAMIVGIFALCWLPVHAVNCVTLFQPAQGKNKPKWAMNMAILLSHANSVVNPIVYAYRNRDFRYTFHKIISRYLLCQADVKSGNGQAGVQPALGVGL
Description: Antagonist activity at human adenosine A2B receptor expressed in CHO cells assessed as inhibition of NECA-induced adenylyl cyclase activity. The class given is functional, cell-based. In short, it runs like this: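 Membranes from CHO cells transfected with hA2B receptor incubated 20 min with 100 nM NECA, 150,000 cpm [α-32P]ATP and varying antagonist concentrations, in mixture lacking EGTA and NaCl. Ki derived from concentration-dependent inhibition of NECA-stimulated adenylyl cyclase activity; n = 3–6.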

The next assay addresses T3, Adenosine receptor A1 (Homo sapiens, UniProt P30542).
T3 sequence (P30542 whole entry): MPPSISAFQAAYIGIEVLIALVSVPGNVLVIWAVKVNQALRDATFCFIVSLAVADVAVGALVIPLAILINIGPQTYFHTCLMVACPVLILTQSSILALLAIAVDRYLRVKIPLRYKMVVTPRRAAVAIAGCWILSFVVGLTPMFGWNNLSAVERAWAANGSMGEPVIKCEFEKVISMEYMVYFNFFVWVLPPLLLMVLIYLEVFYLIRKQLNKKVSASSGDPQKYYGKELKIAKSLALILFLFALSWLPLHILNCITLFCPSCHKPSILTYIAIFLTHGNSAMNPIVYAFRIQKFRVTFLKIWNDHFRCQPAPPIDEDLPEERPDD
Description: Displacement of [3H]CCPA from human adenosine A1 receptor expressed in CHO cells by Top Count analysis. The class given is cell-based. In outline:
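Tritiated-radioligand competition binding at hA1 receptor, 3 h at room temperature; nonspecific binding with 1 mM theophylline. Separation by GF/B glass-fibre filtration, filter radioactivity counted by scintillation (57% efficiency). Ki from competition curves by nonlinear curve fitting.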

Assay [1] deals with Adenosine receptors; A1 & A3 (Homo sapiens) (UniProt P30542+P0DMS8). Description: Selectivity ratio of Ki for human adenosine A1 receptor to Ki for human adenosine A3 receptor.

Turning to `NC(=O)c1nc(N)nc2nn(CCc3ccccc3)cc12`, the Ki was 15.7 µM at Adenosine receptor A2a, 32.9 µM on Adenosine receptor A3, over 20 µM on Adenosine receptor A2b and 40.2 µM on Adenosine receptor A1. Further, the results for the Ratio Ki (in the assay filed under Homo sapiens; in assay [1]) were 0.47 and 1.2, respectively.
For `CCOC(=O)c1nc(NC(=O)c2ccccc2)nc2nn(C)cc12`, the Ki on Adenosine receptor A2a was 16.1 µM; on Adenosine receptor A3, over 100 µM; at Adenosine receptor A2b, over 20 µM; on Adenosine receptor A1 it was 14 µM. Besides, the Ratio Ki is under 0.16 in the assay listed under Homo sapiens and under 0.14 in assay [1].
`CCOC(=O)c1nc(NC(=O)c2ccccc2)nc2nn(CCc3ccccc3)cc12`: the Ki on Adenosine receptor A2a is 3.7 µM; on Adenosine receptor A3, 12.2 µM; on Adenosine receptor A2b, over 10 µM; at Adenosine receptor A1 it was 5.1 µM. For the same molecule, the Ratio Ki in the assay listed under Homo sapiens came out at 0.3; in assay [1], 0.41.
As for `CCOC(=O)c1nc(NC(=O)c2ccc(F)cc2)nc2nn(CC(C)(C)C)cc12`, the Ki at Adenosine receptor A2a is 5.7 µM; on Adenosine receptor A3, 4.3 µM; on Adenosine receptor A2b, over 20 µM; on Adenosine receptor A1, 2.7 µM. Moreover, the values for the Ratio Ki (in the assay listed under Homo sapiens; in assay [1]) were 1.3 and 0.62, respectively.
